Source: ChEMBL document CHEMBL1131331, “Structure-activity studies on anticonvulsant sugar sulfamates related to topiramate. Enhanced potency with cyclic sulfate derivatives” (J Med Chem, 1998)
Values belong to the compound of their own block, whether it stands above or below them.

Experiments:
Mus musculus [1] = assay: Activity against maximal electroshock seizures in mice, 4 hr following oral administration of 35 mg/kg of compound; type: functional
In short: (§1)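 Mouse maximal electroshock seizure test. An electric shock is applied through corneal electrodes, and block of the hind-limb tonic-extensor seizure is scored. Compounds are given orally, usually to 10 mice per group, and tested 4 h after dosing. The result is reported as percent of dosed animals protected at the stated dose.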

Mus musculus [2] = assay: Activity against maximal electroshock seizures in mice, 4 hr following oral administration of 75 mg/kg; type: functional; in short: as §1
Mus musculus [3] = assay: Activity against maximal electroshock seizures in mice, 4 hr following oral administration of 300 mg/kg of compound; type: functional; in short: as §1
Mus musculus [4] = assay: Activity against maximal electroshock seizures in mice, 4 hr following oral administration of 15 mg/kg of compound; type: functional; in short: as §1
Mus musculus [5] = assay: Effective dose against maximal electroshock seizures in mice, at 4 hr following oral administration of 10 mg/kg of compound; type: functional
Mus musculus [6] = assay: Activity against maximal electroshock seizures in mice, 4 hr following oral administration of 30 mg/kg of compound; type: functional; in short: as §1
Mus musculus [7] = assay: Inhibition of maximal electroshock seizures in mice, 4 hr following 10 mg/kg p.o. administration.; type: functional; settings: route oral; in short: as §1
Mus musculus [8] = assay: Activity against maximal electroshock seizures in mice, 4 hr following oral administration of 40 mg/kg of compound; type: functional; in short: as §1
Mus musculus [9] = assay: Activity against maximal electroshock seizures in mice, 4 hr following oral administration of 80 mg/kg of compound; type: functional; in short: as §1
[10] = (§2) Partition coefficient (logP); type: physicochemical; settings: octanol/water
In short: (§3)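 Apparent octanol–water partition coefficient D, measured in unbuffered water (pH 7.2–7.6) using an HPLC refractive-index assay. True P is calculated as […], and P7.4 as P/[1 + 10^(7.4 − pKa)], using pKa values from potentiometric titration.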

[11] = Pharmacokinetic parameter :The dissociation constant values at 25 degrees C, obtained by potentiometric titration.; type: ADME
[12] = pH 7.4 value at 7.61 pH; type: ADME; in short: as §3
[13] = as §2; type: physicochemical; settings: octanol/water; in short: as §3; remark: listed apart in the source
[14] = Pharmacokinetic parameter :log P7.4 log P value at pH 7.4; type: physicochemical; settings: buffer, read-out: Log D7.4; in short: as §3
Mus musculus [15] = assay: Activity against maximal electroshock seizures in mice, 4 hr following oral administration of 75 mg/kg of compound; type: functional; in short: as §1
[16] = Inhibition concentration by inhibition of carbonic anhydrase from blood in Rat. 95% confidence limits are given in parentheses.
Rattus norvegicus [17] = species on record: Rattus norvegicus; assay: Compound was tested for the effective dose (ED50) for each time point in Rats. 95% confidence limits are given in parentheses 48 Hour; type: functional
In short: (§4)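 Rat MES time-course study. Compounds are given orally, and block of the hind-limb tonic-extensor seizure induced by corneal electroshock is assessed at each time point. For each time point, the ED50 (mg/kg) is reported with 95% confidence limits.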

Mus musculus [18] = species on record: Mus musculus; assay: Compound was tested for the effective dose (ED50) for each time point in Mice. 95% confidence limits are given in parentheses 12 hr; type: functional
In short: (§5)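 Mouse MES time-course study. Compounds are given orally, and hind-limb tonic-extensor block after corneal-electrode shock is scored at each time point. For each time point, the ED50 (mg/kg) is reported with 95% confidence limits.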

Mus musculus [19] = species on record: Mus musculus; assay: Compound was tested for the effective dose (ED50) for each time point in Mice. 95% confidence limits are given in parentheses 1 Hour; type: functional
[20] = Inhibition concentration by inhibition of carbonic anhydrase from brain in Rat. 95% confidence limits are given in parentheses.
Rattus norvegicus [21] = species on record: Rattus norvegicus; assay: Compound was tested for the effective dose (ED50) for each time point in Rats. 95% confidence limits are given in parentheses 24 Hour; type: functional; in short: as §4
Rattus norvegicus [22] = species on record: Rattus norvegicus; assay: Compound was tested for the effective dose (ED50) for each time point in Rats. 95% confidence limits are given in parentheses 12 Hour; type: functional; in short: as §4
Rattus norvegicus [23] = species on record: Rattus norvegicus; assay: Compound was tested for the effective dose (ED50) for each time point in Rats. 95% confidence limits are given in parentheses 8 Hour; type: functional; in short: as §4
Mus musculus [24] = species on record: Mus musculus; assay: Compound was tested for the effective dose (ED50) for each time point in Mice. 95% confidence limits are given in parentheses 2 Hour; type: functional
[25] = Inhibition concentration by inhibition of carbonic anhydrase from synaptosomes in Rat. 95% confidence limits are given in parentheses.; type: subcellular, Brain
Mus musculus [26] = species on record: Mus musculus; assay: Compound was tested for the effective dose (ED50) for each time point in Mice. 95% confidence limits are given in parentheses 24 Hour; type: functional; in short: as §5
Mus musculus [27] = species on record: Mus musculus; assay: Compound was tested for the effective dose (ED50) for each time point in Mice. 95% confidence limits are given in parentheses 4 Hour; type: functional
[28] = Inhibition concentration by inhibition of carbonic anhydrase from myelin in Rat. 95% confidence limits are given in parentheses.
Rattus norvegicus [29] = species on record: Rattus norvegicus; assay: Compound was tested for the effective dose (ED50) for each time point in Rats. 95% confidence limits are given in parentheses 4 Hour; type: functional; in short: as §4
[30] = as §2; type: physicochemical; settings: octanol/water; in short: as §3; remark: listed apart in the source
[31] = Inhibition concentration by inhibition of carbonic anhydrase from kidney in Rat. 95% confidence limits are given in parentheses.
Rattus norvegicus [32] = species on record: Rattus norvegicus; assay: Compound was tested for the effective dose (ED50) for each time point in Rats. 95% confidence limits are given in parentheses 2 Hour; type: functional; in short: as §4
Rattus norvegicus [33] = species on record: Rattus norvegicus; assay: Compound was tested for the effective dose (ED50) for each time point in Rats. 95% confidence limits are given in parentheses 1 Hour; type: functional; in short: as §4
Rattus norvegicus [34] = species on record: Rattus norvegicus; assay: Compound was tested for the effective dose (ED50) for each time point in Rats. 95% confidence limits are given in parentheses 16 Hour; type: functional; in short: as §4
[35] = pH 7.4 value at pH 7.25; type: ADME; in short: as §3
Mus musculus [36] = assay: Compound activity was measured at 4 hr following administration of the oral dosage (perorally) 5 mg/kg in mice, and is reported as percent block at the given dose.; type: functional; in short: as §1

Structure (SMILES): CC1(C)O[C@H]2[C@@H]3O[C@H](c4ccccc4)O[C@@H]3CO[C@@]2(COS(N)(=O)=O)O1
Block (Mus musculus [1]): 0%
Block (Mus musculus [2]): 20%

Structure (SMILES): CC1(C)O[C@H]2[C@@H]3OC(=O)O[C@@H]3CO[C@@]2(COS(N)(=O)=O)O1
Block (Mus musculus [2]): 0%
Block (Mus musculus [3]): 70%

Structure (SMILES): CC1(C)O[C@@H]2[C@H]3OS(=O)(=O)O[C@H]3CO[C@]2(COS(N)(=O)=O)O1
Block (Mus musculus [4]): 30%
ED50 (Mus musculus [5]): 22 mg/kg
Block (Mus musculus [6]): 80%

Structure (SMILES): CSC(=O)O[C@H]1CO[C@@]2(COS(N)(=O)=O)OC(C)(C)O[C@H]2[C@@H]1I
Block (Mus musculus [7]): 0%
ED50 (Mus musculus [5]): 30 mg/kg
Block (Mus musculus [2]): 90%

Structure (SMILES): CC1(C)O[C@H]2[C@H](CO[C@]3(COS(N)(=O)=O)OC(C)(C)O[C@H]23)O1
ED50 (Mus musculus [5]): 82 mg/kg
Block (Mus musculus [8]): 20%
Block (Mus musculus [9]): 50%

Structure (SMILES): CC[C@H]1O[C@@H]2[C@@H](CO[C@@]3(COS(N)(=O)=O)OC(C)(C)O[C@@H]23)O1
Block (Mus musculus [1]): 10%
Block (Mus musculus [2]): 90%

logP [10]: 1.55
pKa [11]: 8.62
P7.4 [12]: 31.5
logP [13]: 1.52
logD [14]: 1.5
Structure (SMILES): CCC1(CC)O[C@@H]2[C@@H](CO[C@@]3(COS(N)(=O)=O)OC(C)(C)O[C@@H]23)O1
Block (Mus musculus [2]): 0%
Block (Mus musculus [3]): 80%

Structure (SMILES): CCNS(=O)(=O)OC[C@@]12OC[C@H]3OC(C)(C)O[C@H]3[C@@H]1OC(C)(C)O2
Block (Mus musculus [1]): 0%
Block (Mus musculus [2]): 90%

Structure (SMILES): CC1(C)O[C@H]2CCCO[C@@]2(COS(N)(=O)=O)O1
Block (Mus musculus [2]): 0%
Block (Mus musculus [3]): 100%

Structure (SMILES): CB1O[C@@H]2[C@@H](CO[C@@]3(COS(N)(=O)=O)OC(C)(C)O[C@@H]23)O1
Block (Mus musculus [2]): 0%
Block (Mus musculus [3]): 50%

Structure (SMILES): CC1(C)O[C@H]2[C@@H]3OS(=O)(=O)O[C@@H]3CO[C@@]2(COS(=O)(=O)n2ccnc2)O1
Block (Mus musculus [7]): 0%
Block (Mus musculus [15]): 100%

Structure (SMILES): CC1(C)O[C@H]2C=CCO[C@@]2(COS(N)(=O)=O)O1
Block (Mus musculus [3]): 0%

Structure (SMILES): CC1(C)O[C@@H]2[C@@H](CO[C@@]3(COS(N)(=O)=O)OC(C)(C)O[C@@H]23)O1 [TOPIRAMATE]
IC50 [16]: 8.89 µM
ED50 (Rattus norvegicus [17]): > 1000 mg/kg
ED50 (Mus musculus [5]): 53 mg/kg
logP [10]: 0.5
pKa [11]: 8.66
ED50 (Mus musculus [18]): 246 mg/kg
ED50 (Mus musculus [19]): 43.8 mg/kg
logP [13]: 0.53
IC50 [20]: 4.55 µM
ED50 (Rattus norvegicus [21]): 153 mg/kg
ED50 (Rattus norvegicus [22]): 34 mg/kg
ED50 (Rattus norvegicus [23]): 15 mg/kg
ED50 (Mus musculus [24]): 47.6 mg/kg
IC50 [25]: 4.84 µM
logD [14]: 0.51
ED50 (Mus musculus [26]): > 1000 mg/kg
ED50 (Mus musculus [27]): 53.5 mg/kg
IC50 [28]: 1.36 µM
ED50 (Rattus norvegicus [29]): 6.7 mg/kg
logP [30]: 3.26
IC50 [31]: 8.35 µM
ED50 (Rattus norvegicus [32]): 16 mg/kg
ED50 (Rattus norvegicus [33]): 15 mg/kg
ED50 (Rattus norvegicus [34]): 103 mg/kg
P7.4 [35]: 3.31

Structure (SMILES): CC1(C)O[C@H]2[C@@H]3OS(=O)O[C@@H]3CO[C@@]2(COS(N)(=O)=O)O1 (stereo partly drawn)
ED50 (Mus musculus [5]): 5.7 mg/kg

Structure (SMILES): CC1(C)O[C@@H]2[C@@H](CC[C@@]3(COS(N)(=O)=O)OC(C)(C)O[C@@H]23)O1
Block (Mus musculus [1]): 80%
ED50 (Mus musculus [5]): 16.6 mg/kg
Block (Mus musculus [36]): 30%

Structure (SMILES): CCCCNS(=O)(=O)OC[C@@]12OC[C@H]3OC(C)(C)O[C@H]3[C@@H]1OC(C)(C)O2
Block (Mus musculus [7]): 0%
Block (Mus musculus [2]): 80%

Structure (SMILES): Cc1ccc(S(=O)(=O)N=S2(=O)O[C@@H]3[C@@H](CO[C@@]4(COS(N)(=O)=O)OC(C)(C)O[C@@H]34)O2)cc1 (stereo partly drawn)
Block (Mus musculus [3]): 80%
